WT yeast gro inh: growth inhibition of WT yeast, mitochondrial fusion screen | inhibition, % at 10 µM | hit rate 2.1% among 190,000 | mitochondrial fusion phenotypic screen, WT strain; in the data active = inhibition above about 58%; tested in S. cerevisiae
Diaphorase act: diaphorase activation or chemical reduction counter-screen | Diaphorase/resazurin coupled assay, resorufin fluorescence, 16 min; active compounds read high; 1 = vehicle wells, 0 = NADH-free wells | activation factor at 20 µM | hit rate 0.005% among 190,000;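 active = diaphorase activity raised at least twofold by the compound at 20 µM; inactive = activation factor below 2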
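test system = bacterial diaphorase enzyme (C. kluyveri) | quantity = enzyme 0.07 U/mL final | reagent = NADH substrate 0.114 mM plus resazurin dye 0.1 mM, final | incubation = 16 min enzyme reaction, ambient temperature | buffer or medium = HEPES pH 7.4 buffer with MgCl2 and Tween 20 | signal = fluorescence of resorufin, 544 nm excitation, 590 nm emission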
PMI activator: phosphomannose isomerase (human) activation | P34949 | purified human PMI, coupled resazurin fluorescence, 20 min; active compounds read high; 1 = vehicle control, 0 substrate-free wells | activation factor at 20 µM | hit rate 0.005% among 190,000 | AID 1214;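 active = activation factor of 2 or more at 20 µM, relative to plate controls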
Target sequence (P34949 whole entry, looked up): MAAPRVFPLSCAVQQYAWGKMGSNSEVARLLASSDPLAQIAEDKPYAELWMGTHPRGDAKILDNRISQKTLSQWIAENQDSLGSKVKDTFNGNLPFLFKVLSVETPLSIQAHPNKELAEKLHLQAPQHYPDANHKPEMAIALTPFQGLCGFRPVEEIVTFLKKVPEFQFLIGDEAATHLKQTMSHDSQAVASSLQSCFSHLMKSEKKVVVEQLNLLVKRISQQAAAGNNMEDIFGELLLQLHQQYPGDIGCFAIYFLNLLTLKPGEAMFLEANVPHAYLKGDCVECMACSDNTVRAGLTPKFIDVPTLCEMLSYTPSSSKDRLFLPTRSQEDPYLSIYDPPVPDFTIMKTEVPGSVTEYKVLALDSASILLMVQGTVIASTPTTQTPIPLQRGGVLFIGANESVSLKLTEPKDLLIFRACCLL
PMI act hi M6P: increases human PMI activity with near-saturating mannose 6-phosphate; coupled PMI enzyme assay, resazurin fluorescence, 20 min; active compounds read high; 1 = untreated enzyme, 0 = substrate-free blank; activation factor at 20 µM; hit rate 0.34% among 190,000;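 active = activation factor of 2 or more at 20 µM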
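Material: human phosphomannose isomerase with PGI, G6PDH, diaphorase coupling enzymes. Quantity: 15 ng/mL PMI. Medium: HEPES pH 7.4 buffer with MgCl2 and Tween-20. Reagent: Near-saturating mannose-6-phosphate, 1.0 mM. Compound: 20 µM single dose. Times: enzyme reaction with compound 20 min at room temperature. Detection: resorufin fluorescence at Ex 544/Em 590 nm.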
Lmaj promast: Leishmania major promastigote growth inhibition; Leishmania major promastigotes, resazurin fluorescence viability; inhibition, % at 10 µM; hit rate 9% among 200,000; AID 1063; in the data active = inhibition above about 50%;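 note: promastigotes grown with compound for 44 hours at 28 °C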
An asterisk follows results filed as active; . = not tested or not shown. The list is not random: actives were taken first. Their share in the collection is about 10%.

SMILES | WT yeast gro inh | Diaphorase act | PMI activator | PMI act hi M6P | Lmaj promast
O=[N+]([O-])c1cc(S(=O)(=O)C(F)(F)F)ccc1N1CCN(c2ccccc2)CC1 | -4.8 | 0.9 | 0.8 | 0.9 | 67.7*
CC(C)C(NS(=O)(=O)c1ccccc1)C(=O)OCc1cc([N+](=O)[O-])cc2c1OCOC2 (stereo not drawn) | 18.3 | 1 | 0.9 | 1 | 4.3
Cc1cc2ncn(/N=C/c3ccc([N+](=O)[O-])o3)c2cc1C | -4.8 | 0.9 | 1.1 | 1 | 99.1*
Cc1ccc(NC(=S)NC(C)CCc2ccccc2)cc1C (stereo not drawn) | 67.5* | 0.8 | 1 | 1 | 90.3*
Nc1nc(C(F)(F)F)c(Br)c(=O)n1N | 12.0 | 1 | 1.1 | 1.1 | -7.3
Cc1nc(CNC(=O)CC2C(=O)NCCN2Cc2cccc(Oc3ccccc3)c2)cs1 (stereo not drawn) | 5.5 | 0.7 | 1 | 0.7 | -5.3
O=C(Nc1ccccc1)c1cc(S(=O)(=O)N2CCSCC2)ccc1Cl | -6.8 | 0.9 | 0.9 | 0.9 | 52.7*
COC(=O)c1[nH]c2ccccc2c1NC(=O)CN1CCN(c2cccc(Cl)c2)CC1 | -0.4 | 0.9 | 1 | 1 | 25.3
CCCCNCCOCCOc1ccc(F)cc1 | 23.9 | 0.9 | 1 | 1 | 92.5*
C(=N\Nc1nc(Nc2ccccc2)nc(Nc2ccccc2)n1)/c1cccnc1 | 82.8* | 1 | 1.1 | 1.2 | 34.8
Cc1ccc(-c2cc3nc(-c4ccccc4)cc(N)n3n2)cc1 | 3.7 | 1 | 0.9 | 1 | 3.7
COc1cccc(C(=O)NCC(=O)OCC(=O)Nc2cc(OC)c([N+](=O)[O-])cc2C)c1 | 2.2 | 0.8 | 0.8 | 0.8 | -1.7
CCc1ccc2c(c1)C(c1ccc(N3CCOCC3)cc1)=NNC(c1ccncc1)=N2 | 68.2* | 0.9 | 0.8 | 1 | 57.1*
CCc1nc2cc([N+](=O)[O-])c([N+](=O)[O-])cc2[nH]1 | -5.0 | 1.1 | 1.1 | 1 | 7.7
Cc1c(Cl)cccc1NC(=O)[C@@H](NC(=O)c1ccccc1Cl)C(C)C | 7.9 | 0.9 | 1 | 1 | 73.3*
O=C1C2C3c4ccccc4C(c4ccccc43)C2C(=O)N1Cc1cccnc1 (stereo not drawn) | -16.4 | 0.9 | 0.9 | 0.9 | 8.2
Cc1cccc(-n2c(SCc3ccc([N+](=O)[O-])cc3)nnc2-c2c[nH]c3ccccc23)c1 | 3.4 | 0.8 | 0.9 | 1 | 21.4
O=C(COc1ccc2ccc(=O)oc2c1)N1CCc2ccccc21 | -11.1 | 1 | 1.2 | 1.1 | 5.3
O=C(O)c1cc(-c2ccc(Cl)cc2)n(-c2ccccc2)n1 | -9.1 | 1 | 1.2 | 1.2 | -1.8
Cc1ccc2nc(N(CCCN(C)C)C(=O)c3sc4ccccc4c3Cl)sc2c1 | 88.8* | 1.1 | 1 | 1 | 56.0*
CCCCNC(=S)N(Cc1c(C)noc1C)c1ccccc1 | 2.0 | 1 | 0.9 | 1 | -4.0
Cc1ccc(N2C(=O)CC(N3CCc4ccccc43)C2=O)cc1Cl (stereo not drawn) | -0.4 | 1 | 1 | 1 | 4.0
CCOC(=O)C1(Cc2ccccc2)CCCN(CCCn2cccn2)C1 (stereo not drawn) | 5.1 | 0.8 | 1 | 1 | 90.6*
COc1ccc(-c2[nH]ncc2Oc2ccccc2OC)c(O)c1 | 44.9 | 0.8 | 0.9 | 0.9 | 5.1
COCCN1C=C(C(=O)OC)C(c2cc3c(cc2Br)OCO3)C(C(=O)OC)=C1 | 14.8 | 0.8 | 0.8 | 0.9 | 62.0*
SMILES | WT yeast gro inh | Diaphorase act | PMI activator | PMI act hi M6P | Lmaj promast
CC1CC(C)(C)Nc2ccc(OC(=O)c3ccco3)cc21 (stereo not drawn) | 14.4 | 1 | 0.9 | 0.7 | 98.4*
CC[n+]1c(/C=C(\C)Nc2ccccc2)sc2ccccc21 | -24.3 | 1 | 0.9 | 1.1 | 98.8*
CSc1ccc(CN(C)CC(=O)Nc2c(F)cccc2F)cc1 | 15.1 | 0.8 | 1.1 | 1.1 | -5.7
CCOC(=O)C1CCCN(CCC(=O)Nc2ccc3c(c2)CCC3)C1 (stereo not drawn) | -1.9 | 0.9 | 0.8 | 0.9 | 89.5*
Cc1ccc(S(=O)(=O)c2c(N)n(Cc3ccco3)c3nc4ccccc4nc23)cc1 | -13.2 | 0.7 | 1 | 1 | 74.1*
N=C(CC1CC(=O)NC(=O)C1)C1=C(O)CCCC1=O | 6.7 | 0.9 | 0.8 | 0.8 | -2.9
OCC1CCCN(Cc2ccc(-c3ccccc3)cc2)C1 (stereo not drawn) | 10.9 | 0.8 | 1 | 1 | 95.6*
Cc1ccc2oc(=O)c3cnn(CC(=O)Nc4cc(-c5cccc(F)c5)no4)c3c2c1 | 1.1 | 1 | 1.1 | 1 | 1.8
O=C(NCc1nc2ccccc2[nH]1)C1=C[C@H](c2ccc3c(c2)OCO3)C[C@H](OCc2ccc(CO)cc2)O1 | 6.4 | 1 | 0.9 | 0.9 | 7.6
Cc1cccc(Nc2nc(-c3ccccn3)cs2)n1 | 6.4 | 1.1 | 0.9 | 0.8 | 100.4*
Cc1ccc(CNC(=O)CN2CCC(C(N)=O)CC2)cc1 | -6.3 | 1 | 1 | 1 | 12.2
OCCN1CCN(c2ncnc3c2c(-c2ccccc2)cn3-c2ccc(Br)cc2)CC1 | 84.7* | 1 | 0.9 | 0.9 | 36.6
Cn1c(NC(=O)c2ccccc2NC(=O)C(C)(C)C)nc2ccccc21 | 25.4 | 0.8 | 0.8 | 0.8 | 77.2*
CCN(CC)Cc1c(O)ccc2occ(C(=O)c3ccc(OC)cc3)c12 | 2.1 | 0.9 | 1 | 0.9 | 87.8*
O=C(NCc1ccco1)c1ccc(COc2ccc(Cl)cc2)cc1 | 14.6 | 0.9 | 1 | 1 | 50.3*
Cc1ccc(Cn2ncc3c(NCCCN4CCOCC4)ncnc32)cc1 | 1.6 | 0.9 | 0.9 | 1 | -3.0
CCc1ccc(CNCc2ccc(F)cc2)cc1 | 14.1 | 0.9 | 1.1 | 1.1 | 70.8*
NS(=O)(=O)c1ccc(CCNC(=O)Nc2ccc(Cl)c(Cl)c2)cc1 | 4.7 | 0.9 | 0.8 | 0.9 | 75.7*
CSc1ccccc1NC(=O)CSc1nnnn1-c1ccccc1SC | 4.7 | 0.8 | 0.9 | 0.9 | 66.5*
CN(C)CCNC(=S)Nc1ccc(F)c(F)c1F | 7.7 | 0.8 | 1 | 0.9 | 3.6
O=C(CSc1n[nH]c(=O)[nH]c1=O)NC1CC1 | 5.2 | 1 | 1.1 | 1 | -4.4
COc1ccc(-c2csc(C3=C(O)CN(CCCN4CCCC4=O)C3=N)n2)cc1OC | 0.9 | 0.8 | 0.9 | 0.9 | 9.6
O=c1cc(/N=C/c2coc3c(ccc4ccccc43)c2=O)[nH]c(=S)[nH]1 | -4.7 | 0.8 | 1 | 0.8 | 51.4*
O=C(CCN1C(=O)/C(=C/c2ccccc2Cl)SC1=S)NC1=NCCS1 | 57.8 | 0.8 | 0.9 | 0.9 | 47.1
CCOc1cc(/C=N/NC(=O)c2ccc(CN3CCOCC3)cc2)ccc1OCc1ccccc1 | 15.0 | 1 | 0.9 | 1 | 98.1*
COc1ccc(-c2nc3oc4cc(OC)ccc4c(=O)c3c(=O)n2Cc2ccco2)cc1 | 32.5 | 0.8 | 0.7 | 0.7 | 73.2*
COc1cc(OC)c(-c2c3cc(O)c(=O)cc-3oc3cc(O)c(O)cc23)cc1OC | 59.4* | 0.2 | 0.3 | 0.3 | -4.7
CCN(CC)c1ccc(/C=N/NC(=S)NCc2ccco2)cc1 | 67.5* | 0.8 | 1 | 1 | 2.5
